Experimental data: ChEMBL document CHEMBL1177647, “Synthesis and characterization of novel phenylindoles as potential probes for imaging of β-amyloid plaques in the brain” (Bioorg Med Chem, 2010)
pKi: −log10 of the molar value.

Tests used:
Brain [1] = test: Biodistribution in ddY mouse brain at 0.2 to 0.4 uCi, iv after 60 mins; type: ADME, organism-based; settings: in vivo, 1 h
Method in brief: (§1)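 Radiotracer (0.2–0.4 μCi) given as a single tail-vein injection of 100 μL saline containing 10 μL ethanol to normal ddY mice (5 weeks old, 25–30 g). Mice were sacrificed at set times after injection. Organs were excised and weighed, and radioactivity was counted in an automatic gamma counter.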

Brain [2] = test: Biodistribution in ddY mouse brain at 0.2 to 0.4 uCi, iv after 30 mins; type: ADME, organism-based; settings: in vivo, 0.5 h; method in brief: as §1
Brain [3] = test: Biodistribution in ddY mouse brain at 0.2 to 0.4 uCi, iv after 10 mins; type: ADME, organism-based; settings: in vivo; method in brief: as §1
Brain [4] = test: Biodistribution in ddY mouse brain at 0.2 to 0.4 uCi, iv after 2 mins; type: ADME, organism-based; settings: in vivo; method in brief: as §1
Stomach [5] = test: Biodistribution in ddY mouse stomach at 0.2 to 0.4 uCi, iv after 60 mins measured per gram of organ; type: ADME, organism-based; settings: in vivo, 1 h; method in brief: as §1
Stomach [6] = test: Biodistribution in ddY mouse stomach at 0.2 to 0.4 uCi, iv after 30 mins measured per gram of organ; type: ADME, organism-based; settings: in vivo, 0.5 h; method in brief: as §1
Stomach [7] = test: Biodistribution in ddY mouse stomach at 0.2 to 0.4 uCi, iv after 10 mins measured per gram of organ; type: ADME, organism-based; settings: in vivo; method in brief: as §1
Stomach [8] = test: Biodistribution in ddY mouse stomach at 0.2 to 0.4 uCi, iv after 2 mins measured per gram of organ; type: ADME, organism-based; settings: in vivo; method in brief: as §1
Heart [9] = test: Biodistribution in ddY mouse heart at 0.2 to 0.4 uCi, iv after 60 mins; type: ADME, organism-based; settings: in vivo, 1 h; method in brief: as §1
Heart [10] = test: Biodistribution in ddY mouse heart at 0.2 to 0.4 uCi, iv after 30 mins; type: ADME, organism-based; settings: in vivo, 0.5 h; method in brief: as §1
Heart [11] = test: Biodistribution in ddY mouse heart at 0.2 to 0.4 uCi, iv after 10 mins; type: ADME, organism-based; settings: in vivo; method in brief: as §1
Heart [12] = test: Biodistribution in ddY mouse heart at 0.2 to 0.4 uCi, iv after 2 mins; type: ADME, organism-based; settings: in vivo; method in brief: as §1
Pancreas [13] = test: Biodistribution in ddY mouse pancreas at 0.2 to 0.4 uCi, iv after 60 mins; type: ADME, organism-based; settings: in vivo, 1 h; method in brief: as §1
Pancreas [14] = test: Biodistribution in ddY mouse pancreas at 0.2 to 0.4 uCi, iv after 30 mins; type: ADME, organism-based; settings: in vivo, 0.5 h; method in brief: as §1
Pancreas [15] = test: Biodistribution in ddY mouse pancreas at 0.2 to 0.4 uCi, iv after 10 mins; type: ADME, organism-based; settings: in vivo; method in brief: as §1
Pancreas [16] = test: Biodistribution in ddY mouse pancreas at 0.2 to 0.4 uCi, iv after 2 mins; type: ADME, organism-based; settings: in vivo; method in brief: as §1
Spleen [17] = test: Biodistribution in ddY mouse spleen at 0.2 to 0.4 uCi, iv after 60 mins; type: ADME, organism-based; settings: in vivo, 1 h; method in brief: as §1
Spleen [18] = test: Biodistribution in ddY mouse spleen at 0.2 to 0.4 uCi, iv after 30 mins; type: ADME, organism-based; settings: in vivo, 0.5 h; method in brief: as §1
Spleen [19] = test: Biodistribution in ddY mouse spleen at 0.2 to 0.4 uCi, iv after 10 mins; type: ADME, organism-based; settings: in vivo; method in brief: as §1
Spleen [20] = test: Biodistribution in ddY mouse spleen at 0.2 to 0.4 uCi, iv after 2 mins; type: ADME, organism-based; settings: in vivo; method in brief: as §1
Intestine [21] = test: Biodistribution in ddY mouse intestine at 0.2 to 0.4 uCi, iv after 60 mins; type: ADME, organism-based; settings: in vivo, 1 h; method in brief: as §1
Intestine [22] = test: Biodistribution in ddY mouse intestine at 0.2 to 0.4 uCi, iv after 30 mins; type: ADME, organism-based; settings: in vivo, 0.5 h; method in brief: as §1
Intestine [23] = test: Biodistribution in ddY mouse intestine at 0.2 to 0.4 uCi, iv after 10 mins; type: ADME, organism-based; settings: in vivo; method in brief: as §1
Intestine [24] = test: Biodistribution in ddY mouse intestine at 0.2 to 0.4 uCi, iv after 2 mins; type: ADME, organism-based; settings: in vivo; method in brief: as §1
Kidney [25] = test: Biodistribution in ddY mouse kidney at 0.2 to 0.4 uCi, iv after 60 mins; type: ADME, organism-based; settings: in vivo, 1 h; method in brief: as §1
Kidney [26] = test: Biodistribution in ddY mouse kidney at 0.2 to 0.4 uCi, iv after 30 mins; type: ADME, organism-based; settings: in vivo, 0.5 h; method in brief: as §1
Kidney [27] = test: Biodistribution in ddY mouse kidney at 0.2 to 0.4 uCi, iv after 10 mins; type: ADME, organism-based; settings: in vivo; method in brief: as §1
Kidney [28] = test: Biodistribution in ddY mouse kidney at 0.2 to 0.4 uCi, iv after 2 mins; type: ADME, organism-based; settings: in vivo; method in brief: as §1
Liver [29] = test: Biodistribution in ddY mouse liver at 0.2 to 0.4 uCi, iv after 60 mins; type: ADME, organism-based; settings: in vivo, 1 h; method in brief: as §1
Liver [30] = test: Biodistribution in ddY mouse liver at 0.2 to 0.4 uCi, iv after 2 mins; type: ADME, organism-based; settings: in vivo; method in brief: as §1
Liver [31] = test: Biodistribution in ddY mouse liver at 0.2 to 0.4 uCi, iv after 10 mins; type: ADME, organism-based; settings: in vivo; method in brief: as §1
Liver [32] = test: Biodistribution in ddY mouse liver at 0.2 to 0.4 uCi, iv after 30 mins; type: ADME, organism-based; settings: in vivo, 0.5 h; method in brief: as §1
Blood [33] = test: Biodistribution in ddY mouse blood at 0.2 to 0.4 uCi, iv after 60 mins; type: ADME, organism-based; settings: in vivo, 1 h; method in brief: as §1
Blood [34] = test: Biodistribution in ddY mouse blood at 0.2 to 0.4 uCi, iv after 30 mins; type: ADME, organism-based; settings: in vivo, 0.5 h; method in brief: as §1
Blood [35] = test: Biodistribution in ddY mouse blood at 0.2 to 0.4 uCi, iv after 10 mins; type: ADME, organism-based; settings: in vivo; method in brief: as §1
Blood [36] = test: Biodistribution in ddY mouse blood at 0.2 to 0.4 uCi, iv after 2 mins; type: ADME, organism-based; settings: in vivo; method in brief: as §1
[37] = Displacement of [125I]IMPY from amyloid beta42 by gamma counting

SMILES | Drug uptake (Brain [1]) | Drug uptake (Brain [2]) | Drug uptake (Brain [3]) | Drug uptake (Brain [4]) | Drug uptake (Stomach [5]) | Drug uptake (Stomach [6]) | Drug uptake (Stomach [7]) | Drug uptake (Stomach [8]) | Drug uptake (Heart [9]) | Drug uptake (Heart [10]) | Drug uptake (Heart [11]) | Drug uptake (Heart [12]) | Drug uptake (Pancreas [13]) | Drug uptake (Pancreas [14]) | Drug uptake (Pancreas [15]) | Drug uptake (Pancreas [16]) | Drug uptake (Spleen [17]) | Drug uptake (Spleen [18]) | Drug uptake (Spleen [19]) | pKi [37] | further results
COc1ccc(-c2cc3cc([125I])ccc3[nH]2)cc1 | 1.16 % ID/g | 1.36 % ID/g | 2.07 % ID/g | 2.11 % ID/g | 3.06 %ID | 2.67 %ID | 1.38 %ID | 0.72 %ID | 1.06 % ID/g | 1.47 % ID/g | 2.97 % ID/g | 7.72 % ID/g | 1.29 % ID/g | 1.95 % ID/g | 3.94 % ID/g | 4.54 % ID/g | 2.02 % ID/g | 2.96 % ID/g | 3.43 % ID/g | – | Drug uptake (Spleen [20]): 4.22 % ID/g; Drug uptake (Intestine [21]): 20.35 % ID/g; Drug uptake (Intestine [22]): 12.32 % ID/g; Drug uptake (Intestine [23]): 6.85 % ID/g; Drug uptake (Intestine [24]): 1.9 % ID/g; Drug uptake (Kidney [25]): 2.05 % ID/g; Drug uptake (Kidney [26]): 2.89 % ID/g; Drug uptake (Kidney [27]): 4.96 % ID/g; Drug uptake (Kidney [28]): 8.76 % ID/g; Drug uptake (Liver [29]): 8.22 % ID/g; Drug uptake (Liver [30]): 17.81 % ID/g; Drug uptake (Liver [31]): 13.96 % ID/g; Drug uptake (Liver [32]): 10.38 % ID/g; Drug uptake (Blood [33]): 0.74 % ID/g; Drug uptake (Blood [34]): 1.38 % ID/g; Drug uptake (Blood [35]): 1.97 % ID/g; Drug uptake (Blood [36]): 3.59 % ID/g
CNc1ccc(-c2cc3cc(I)ccc3[nH]2)cc1 | – | – | – | – | – | – | – | – | – | – | – | – | – | – | – | – | – | – | – | 7.57 | –
CNc1ccc(-c2cc3cc([125I])ccc3[nH]2)cc1 | 0.83 % ID/g | 1.42 % ID/g | 1.68 % ID/g | 1.1 % ID/g | 1.68 %ID | 2.55 %ID | 1.34 %ID | 0.52 %ID | 1.88 % ID/g | 2.96 % ID/g | 3.59 % ID/g | 5.68 % ID/g | 1.27 % ID/g | 2.12 % ID/g | 2.87 % ID/g | 2.31 % ID/g | 5.89 % ID/g | 10.34 % ID/g | 19.67 % ID/g | – | Drug uptake (Spleen [20]): 7.83 % ID/g; Drug uptake (Intestine [21]): 9.48 % ID/g; Drug uptake (Intestine [22]): 8.54 % ID/g; Drug uptake (Intestine [23]): 3.57 % ID/g; Drug uptake (Intestine [24]): 0.97 % ID/g; Drug uptake (Kidney [25]): 2.61 % ID/g; Drug uptake (Kidney [26]): 3.84 % ID/g; Drug uptake (Kidney [27]): 4.31 % ID/g; Drug uptake (Kidney [28]): 5.53 % ID/g; Drug uptake (Liver [29]): 15.89 % ID/g; Drug uptake (Liver [30]): 22.85 % ID/g; Drug uptake (Liver [31]): 26.83 % ID/g; Drug uptake (Liver [32]): 23.07 % ID/g; Drug uptake (Blood [33]): 0.8 % ID/g; Drug uptake (Blood [34]): 1.36 % ID/g; Drug uptake (Blood [35]): 1.71 % ID/g; Drug uptake (Blood [36]): 3.77 % ID/g
CN(C)c1ccc(-c2cc3cc([125I])ccc3[nH]2)cc1 | 0.71 % ID/g | 0.96 % ID/g | 1.19 % ID/g | 1.19 % ID/g | 16.26 %ID | 17.77 %ID | 10.65 %ID | 4.03 %ID | 1.84 % ID/g | 1.87 % ID/g | 4.82 % ID/g | 8.08 % ID/g | 2.3 % ID/g | 3.1 % ID/g | 4.13 % ID/g | 5.21 % ID/g | 2.24 % ID/g | 2.6 % ID/g | 3.28 % ID/g | – | Drug uptake (Spleen [20]): 4.13 % ID/g; Drug uptake (Intestine [21]): 6.08 % ID/g; Drug uptake (Intestine [22]): 4.52 % ID/g; Drug uptake (Intestine [23]): 3.09 % ID/g; Drug uptake (Intestine [24]): 1.8 % ID/g; Drug uptake (Kidney [25]): 4.71 % ID/g; Drug uptake (Kidney [26]): 4.58 % ID/g; Drug uptake (Kidney [27]): 4.46 % ID/g; Drug uptake (Kidney [28]): 9.49 % ID/g; Drug uptake (Liver [29]): 3.24 % ID/g; Drug uptake (Liver [30]): 10.2 % ID/g; Drug uptake (Liver [31]): 5.14 % ID/g; Drug uptake (Liver [32]): 3.55 % ID/g; Drug uptake (Blood [33]): 3.29 % ID/g; Drug uptake (Blood [34]): 3.68 % ID/g; Drug uptake (Blood [35]): 4.53 % ID/g; Drug uptake (Blood [36]): 6.18 % ID/g
Oc1ccc(-c2cc3cc(I)ccc3[nH]2)cc1 | – | – | – | – | – | – | – | – | – | – | – | – | – | – | – | – | – | – | – | 7.48 | –
OCCOc1ccc(-c2cc3cc(I)ccc3[nH]2)cc1 | – | – | – | – | – | – | – | – | – | – | – | – | – | – | – | – | – | – | – | 7.59 | –
CN(C)c1ccc(-n2ccc3cc(I)ccc32)cc1 | – | – | – | – | – | – | – | – | – | – | – | – | – | – | – | – | – | – | – | < 5.00 | –
